In the library only some 4% were active in any assay of this set; here they are far more common.
TAAR1 ag: human TAAR1 agonism. CHO RD-HGA16 TAAR1, Fluo-8 calcium fluorescence; vehicle wells 0%, saturating PEA agonist 100%. activation, % at 3 µM. actives 0.99% (n = 360,000);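 active means activation above the mean activation of all test compounds in the run plus 3 SD, cut at about 38% in these data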
Target sequence (Q96RJ0 whole entry, looked up): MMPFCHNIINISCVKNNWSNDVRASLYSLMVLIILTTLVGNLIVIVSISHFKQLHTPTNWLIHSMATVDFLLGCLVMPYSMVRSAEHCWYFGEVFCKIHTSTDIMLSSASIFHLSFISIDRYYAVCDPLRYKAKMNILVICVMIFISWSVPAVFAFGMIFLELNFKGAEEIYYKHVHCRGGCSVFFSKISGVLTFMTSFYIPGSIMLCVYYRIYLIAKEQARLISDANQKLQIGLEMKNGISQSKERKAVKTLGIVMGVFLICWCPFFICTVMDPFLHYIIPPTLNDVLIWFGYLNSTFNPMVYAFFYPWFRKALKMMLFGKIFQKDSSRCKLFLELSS
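Test system: RD-HGA16 (CHO) cells co-expressing Gα16 and hTAAR1; dosing: one-point dosing at 3 µM (nominal); timing: 17-24 h seeding, 75 min 37 °C dye, 30 min RT; signal: kinetic Fluo-8 calcium fluorescence; read-out basis: % activation relative to PEA EC100 response; controls: DMSO and PEA EC100; replicates: n 1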
CHO parental Ca: counter-screen: ATP calcium response change in parental CHO cells | AID 463079 | parental CHO-K1, ATP-induced calcium, Fluo-8 fluorescence | inhibition, % at 5.6 µM | actives 0.63% (n = 330,000);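 active means inhibition above that plate's mean sample inhibition plus 3 SD, cut at about 26% in these data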;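 further: 0% = ATP-challenged DMSO wells and 100% = DMSO wells without ATP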
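Test system: untransfected parental CHO cell line. Compound: one dose, 5.6 µM nominal. Detection: intracellular calcium via Fluo-8 no-wash fluorescent dye. Measure: % inhibition. Benchmarks: ATP-challenged DMSO wells low, unchallenged DMSO wells high.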
NTR1 agonist: activates human neurotensin receptor 1; actives 0.17% (n = 330,000); activation, % at 20 µM; AID 493036; NTR1-U2OS beta-arrestin-GFP spot imaging, agonist mode; P30989;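 active means activation at or above 40% of the spot to cytoplasm intensity ratio, with at least 20 cells analyzed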;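 further: 0% = DMSO without peptide and 100% = 100 nM NTR1 peptide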
Target sequence (P30989 whole entry, looked up): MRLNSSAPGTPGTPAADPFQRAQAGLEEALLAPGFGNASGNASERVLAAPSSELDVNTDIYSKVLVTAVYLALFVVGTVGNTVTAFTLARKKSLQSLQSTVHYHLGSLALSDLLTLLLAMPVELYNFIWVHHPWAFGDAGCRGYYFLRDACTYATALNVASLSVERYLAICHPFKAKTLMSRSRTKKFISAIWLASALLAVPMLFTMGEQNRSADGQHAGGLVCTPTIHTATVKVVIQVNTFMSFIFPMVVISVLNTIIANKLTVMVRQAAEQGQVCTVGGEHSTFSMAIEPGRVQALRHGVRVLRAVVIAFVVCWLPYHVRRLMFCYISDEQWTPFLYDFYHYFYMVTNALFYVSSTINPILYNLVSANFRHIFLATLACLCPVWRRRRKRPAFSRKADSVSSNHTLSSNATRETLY
TAAR1 antag: human TAAR1 antagonism; Q96RJ0; CHO RD-HGA16 TAAR1, Fluo-8 calcium fluorescence, antagonist; actives 1.5% (n = 360,000); AID 624466; inhibition, % at 3 µM;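 active means inhibition above a per-plate cutoff, the mean inhibition of test compounds on that plate plus 3 SD, cut at about 49% in these data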;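 further: 0% = DMSO plus EC80 beta-PEA response and 100% = DMSO alone without agonist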
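Material: RD-HGA16 CHO cells with stable hTAAR1 and Gα16; Dosing: single nominal final test compound concentration of 3 µM; Schedule: seeding 17-24 h prior, 75-min 37 °C, 30-min RT dye loading; Detection: kinetic Fluo-8 calcium fluorescence measurement; Measure: % inhibition from peak post-agonist over basal fluorescence ratio; Benchmarks: vehicle and agonist controls.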
OX1R antag-1: antagonists of human orexin 1 receptor. actives 0.43% (n = 330,000). O43613. inhibition, % at 5 µM. AID 434989. CHO/OX1R cells, Fluo-8 calcium fluorescence, orexin A;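 active means inhibition above its plate's threshold, mean inhibition of all tested compounds on the plate plus 3 SD, cut at about 37% in these data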;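 further: 0% = orexin A challenge wells and 100% = SB-334867-A antagonist wells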
OX1R antag-2: OX1R (human) antagonism; O43613; OX1R-expressing cells, FRET antagonist read-out; inhibition, % at 6.6 µM; actives 1.8% (n = 330,000); in the data active means inhibition mostly above about 38%, no sharp cut-off; inactive means mostly below about 40%;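 further: 0% = agonist challenge alone and 100% = reference antagonist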
TAAR1 nonsel count: nonselective antagonist in TAAR1 antagonist counter-screen | shares compounds with TAAR1 antag | counterscreen cell line, calcium fluorescence, antagonist mode | inhibition, % at 3 µM | actives 77% (n = 2,400) | AID 651780; in the data active means inhibition above about 22%;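 further: CHO-Ga16 host cells stimulated with ATP at an EC80 level; 0% = agonist EC80 plus vehicle and 100% = vehicle without agonist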
TAAR1 antag conf: confirmation of human TAAR1 antagonists; shares compounds with TAAR1 antag; TAAR1-expressing cells, fluorescence antagonist read-out; inhibition, % at 3 µM; actives 40% (n = 2,400); AID 651785; in the data active means inhibition above about 49%;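 further: CHO-Ga16 host cells challenged with agonist PEA near its EC80; 0% = agonist at EC80 plus vehicle and 100% = vehicle with no agonist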
Ga16 nonsel ag: counter-screen for TAAR1 antagonists: nonselective Ga16 agonists | actives 18% (n = 2,400) | activation, % at 3 µM | Ga16-expressing cells, calcium fluorescence, agonist counterscreen | shares compounds with TAAR1 antag; in the data active means activation above about 12%;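 further: 0% = vehicle wells and 100% = saturating stimulus response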
TAAR1 ag counter: TAAR1 agonism, antagonist counter-screen; shares compounds with TAAR1 antag; hTAAR1 cell line, fluorescence activation, agonist mode; activation, % at 3 µM; actives 2% (n = 2,400); AID 651955; in the data active means activation above about 37%;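 further: CHO cells stably expressing TAAR1 with calcium dye readout; 0% = DMSO vehicle and 100% = full agonist response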
Active calls of the source: *.

Results for CCC(CO)Oc1cc(NCc2cccc(OC)c2)c2ncn(C(C)C)c2c1 (stereo unspecified) ?
TAAR1 ag: 14; CHO parental Ca: -8; NTR1 agonist: -1; TAAR1 antag: 106*; OX1R antag-1: -22; OX1R antag-2: 17; TAAR1 nonsel count: 9; TAAR1 antag conf: 2; Ga16 nonsel ag: 0; TAAR1 ag counter: 0

Results for CCOC(=O)Cc1csc(NC(=O)c2ccc(N3CCOCC3)cc2[N+](=O)[O-])n1 ?
TAAR1 ag: 20; CHO parental Ca: -9; NTR1 agonist: 6; TAAR1 antag: 55*; OX1R antag-1: -1; OX1R antag-2: 12; TAAR1 nonsel count: 38*; TAAR1 antag conf: 53*; Ga16 nonsel ag: 11; TAAR1 ag counter: 12

How did O=C(NCc1cc(C(F)(F)F)ccc1Cl)c1cccc2c1C(=O)c1ccc(N3CCOCC3)cc1S2(=O)=O do in these assays?
TAAR1 ag: 18; CHO parental Ca: -8; NTR1 agonist: 11; TAAR1 antag: 60*; OX1R antag-1: 2; OX1R antag-2: -2; TAAR1 nonsel count: 33*; TAAR1 antag conf: 50*; Ga16 nonsel ag: 22*; TAAR1 ag counter: 22

Results for CCCCc1ccc(NC(=O)c2ccc(NS(C)(=O)=O)cc2)cc1 ?
TAAR1 ag: 0; CHO parental Ca: -4; NTR1 agonist: 2; TAAR1 antag: -11; OX1R antag-1: 0; OX1R antag-2: 26

How did O=C(O)c1ccc2c(c1)S(=O)(=O)c1ccccc1C2=O do in these assays?
NTR1 agonist: -2

Results for CCN(CC)C(=O)CSc1nnc(-c2cc(-c3ccc(Cl)cc3)nc3ccccc23)o1 ?
TAAR1 ag: 3; CHO parental Ca: -21; NTR1 agonist: 0; TAAR1 antag: -10; OX1R antag-1: -30; OX1R antag-2: 2

What do the screens show for `N#Cc1c(N)[nH]c2ccc(Sc3ccccc3)cc12`?
TAAR1 ag: 25; TAAR1 antag: 54*; TAAR1 nonsel count: 28*; TAAR1 antag conf: 41; Ga16 nonsel ag: 12*; TAAR1 ag counter: 24

How did COc1cc(C(=O)NCCc2c[nH]c3ccccc23)ccc1OCc1c(C)noc1C do in these assays?
TAAR1 ag: 16; CHO parental Ca: 5; NTR1 agonist: 1; TAAR1 antag: 63*; OX1R antag-1: -4; OX1R antag-2: 13; TAAR1 nonsel count: 31*; TAAR1 antag conf: 48; Ga16 nonsel ag: 10; TAAR1 ag counter: 8

What do the screens show for `COc1ccc(NC(=O)Nc2cccc3c2O[C@H](CN(C)C(=O)Nc2ccc4c(c2)OCO4)[C@@H](C)CN([C@H](C)CO)C3=O)cc1`?
TAAR1 ag: 17; CHO parental Ca: -17; NTR1 agonist: 0; TAAR1 antag: 65*; OX1R antag-1: -6; OX1R antag-2: 29; TAAR1 nonsel count: 33*; TAAR1 antag conf: 53*; Ga16 nonsel ag: 5; TAAR1 ag counter: 6

How did O=[N+]([O-])c1cc(Br)c(OCc2nnc(-c3ccccc3)o2)c(Br)c1 do in these assays?
TAAR1 ag: 4; CHO parental Ca: -13; NTR1 agonist: 5; TAAR1 antag: 12; OX1R antag-1: -22; OX1R antag-2: 7

How did COc1ccc(C(=O)Cn2nnc(-c3ccccc3NC(=O)c3ccco3)n2)cc1 do in these assays?
TAAR1 ag: 16; CHO parental Ca: -32; NTR1 agonist: 7; TAAR1 antag: 55*; OX1R antag-1: -28; OX1R antag-2: 14; TAAR1 nonsel count: 20; TAAR1 antag conf: 48; Ga16 nonsel ag: 9; TAAR1 ag counter: 11

What do the screens show for `Cc1ccc(OCC(=O)NCCCNC(=O)c2ccco2)cc1`?
TAAR1 ag: -3; CHO parental Ca: -7; NTR1 agonist: 0; TAAR1 antag: -11; OX1R antag-1: 6; OX1R antag-2: 0

What do the screens show for `CCCCc1ccc(C2C3=C(CC(C)(C)CC3=O)NC3=C2C(=O)c2ccccc23)cc1` (stereo unspecified)?
TAAR1 ag: 4; CHO parental Ca: -10; NTR1 agonist: 12; TAAR1 antag: 1; OX1R antag-1: 2; OX1R antag-2: 17

Results for CNC(=O)c1cccc(NC(=O)c2ccccc2OCc2ccccc2)c1 ?
TAAR1 ag: 22; CHO parental Ca: -10; NTR1 agonist: -2; TAAR1 antag: 54*; OX1R antag-1: 16; OX1R antag-2: 18; TAAR1 nonsel count: 21; TAAR1 antag conf: 37; Ga16 nonsel ag: 6; TAAR1 ag counter: 16

How did CCOc1cc(CNCCSc2nnnn2C)cc(Br)c1OCc1ccccc1F do in these assays?
TAAR1 ag: 16; CHO parental Ca: 5; NTR1 agonist: 5; TAAR1 antag: 1; OX1R antag-1: -4; OX1R antag-2: 28

What do the screens show for `COC(=O)c1sc2nc(C)cc(C)c2c1N`?
TAAR1 ag: 3; CHO parental Ca: -10; NTR1 agonist: -1; TAAR1 antag: 2; OX1R antag-1: -9; OX1R antag-2: 16

What do the screens show for `O=c1c2ccccc2oc2ccc(-c3ccc4[nH]ccc4c3)cc12`?
TAAR1 ag: 7; CHO parental Ca: 12; NTR1 agonist: 14; TAAR1 antag: 3; OX1R antag-1: -15; OX1R antag-2: 54

How did CCCCCCn1nc(C(=O)OCC(=O)c2c(N)n(C)c(=O)n(C)c2=O)c2ccccc2c1=O do in these assays?
TAAR1 ag: 6; CHO parental Ca: -15; NTR1 agonist: 23; TAAR1 antag: 78*; OX1R antag-1: -22; OX1R antag-2: 16; TAAR1 nonsel count: 36*; TAAR1 antag conf: 53*; Ga16 nonsel ag: 9; TAAR1 ag counter: 8

What do the screens show for `Fc1cccc(-c2c(-c3ccccc3)ncc3cc(F)ccc23)c1`?
TAAR1 ag: 23; CHO parental Ca: -31; NTR1 agonist: 9; TAAR1 antag: 72*; OX1R antag-1: -25; OX1R antag-2: 6; TAAR1 nonsel count: 11; TAAR1 antag conf: 23; Ga16 nonsel ag: 7; TAAR1 ag counter: 12

Compound activity: PubChem, several laboratories
